From ChEMBL document CHEMBL2375244 (J Med Chem, 2013)
The source made the active and inactive calls. The calls are words filed in the database; no cut-off is given here.

Columns and labels:
[1] = target: CDK2/Cyclin A2 (Homo sapiens) (UniProt P24941+P20248); assay: Inhibition of human CDK2/Cyclin A at 0.1 uM incubated for 15 mins prior to substrate addition measured after 90 mins by P33-radiolabeled assay relative to control; assay type: protein-complex assay
[2] = target: CDK9/Cyclin K (Homo sapiens) (UniProt P50750+O75909); assay: Inhibition of human CDK9/Cyclin K at 0.1 uM incubated for 15 mins prior to substrate addition measured after 90 mins by P33-radiolabeled assay relative to control; assay type: protein-complex assay
Summary of the method: (§1)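 Kinome profiling (339-kinase panel) by a contract lab using a P33-radiolabel assay. Each kinase was tested at a single compound concentration of 0.1 μM, in duplicate, with ATP at 10 μM.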

[3] = system: A673; assay: Induction of apoptosis in human A673 cells assessed as caspase-3 activation after 24 hrs by luminescence assay; assay type: functional, cell-based; conditions: A673, 24 h
Summary of the method: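 Caspase-3/7 activation measured with a Caspase-Glo 3/7 luminescent assay. Cells were plated as for the high-throughput viability assay and exposed for 24 h to serial dilutions. EC50 was obtained from the dose-response.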

[4] = target: CDK2/Cyclin A2 (Homo sapiens, UniProt P24941); assay: Inhibition of CDK2/Cyclin A (unknown origin)-mediated phosphorylation of peptide substrate incubated for 15 mins prior to substrate addition measured after 90 mins by P33-radiolabeled assay; assay type: protein-complex assay
[5] = target: Mitogen-activated protein kinase 15 (Homo sapiens) (UniProt Q8TD08); assay: Inhibition of human ERK7 at 0.1 uM incubated for 15 mins prior to substrate addition measured after 90 mins by P33-radiolabeled assay relative to control
[6] = target: Dual specificity protein kinase CLK1 (Homo sapiens) (UniProt P49759); assay: Inhibition of human CLK1 at 0.1 uM incubated for 15 mins prior to substrate addition measured after 90 mins by P33-radiolabeled assay relative to control
[7] = target: CDK9/cyclin T1 (Homo sapiens) (UniProt O60563+P50750); assay: Inhibition of human CDK9/CyclinT1 at 0.1 uM incubated for 15 mins prior to substrate addition measured after 90 mins by P33-radiolabeled assay relative to control; assay type: protein-complex assay; summary of the method: as §1
[8] = target: CDK2/Cyclin A1 (Homo sapiens, UniProt P24941); assay: Inhibition of CDK2/Cyclin A1 (unknown origin)-mediated phosphorylation of peptide substrate incubated for 15 mins prior to substrate addition measured after 90 mins by P33-radiolabeled assay; assay type: protein-complex assay
[9] = Cytotoxicity against human RPMI18226 cells after 72 hrs by resazurin/resorufin-based fluorescence assay; assay type: functional, cell-based; conditions: RPMI18226, 72 h
[10] = Cytotoxicity against human MDA-MB-436 cells after 72 hrs by resazurin/resorufin-based fluorescence assay; assay type: functional, cell-based; conditions: MDA-MB-436, 72 h
[11] = system: U-266; assay: Cytotoxicity against human U266 cells after 72 hrs by resazurin/resorufin-based fluorescence assay; assay type: functional, cell-based; conditions: U-266, 72 h
[12] = Cytotoxicity against mouse TM4 cells after 72 hrs by MTT assay; assay type: functional, cell-based; conditions: TM4, 72 h
Summary of the method: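 Cells kept in RPMI or DMEM with 10% FBS at 37 °C, 5% CO₂ and allowed to attach overnight; 72 h with increasing inhibitor concentrations; then 1 mg/mL MTT for 3 h, DMSO solubilisation, OD read at 540 nm. Testis lines had culture conditions adapted to them. Dose-response in triplicate, 9 concentrations between 0.02 and 100 μM, averaged.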

[13] = system: NCI-H929; assay: Induction of apoptosis in human NCI-H929 cells assessed as increase in cleaved caspase-3 level at […] after 24 hrs by FACS flow cytometric analysis relative to control; assay type: functional
[14] = target: Glycogen synthase kinase-3 alpha (Homo sapiens) (UniProt P49840); assay: Inhibition of human GSK3alpha at 0.1 uM incubated for 15 mins prior to substrate addition measured after 90 mins by P33-radiolabeled assay relative to control
[15] = target: T1, Glycogen synthase kinase-3 beta (Homo sapiens, UniProt P49841); assay: Inhibition of GSK3beta (unknown origin)-mediated phosphorylation of peptide substrate incubated for 15 mins prior to substrate addition measured after 90 mins by P33-radiolabeled assay
Target sequence in this assay (P49841 whole entry): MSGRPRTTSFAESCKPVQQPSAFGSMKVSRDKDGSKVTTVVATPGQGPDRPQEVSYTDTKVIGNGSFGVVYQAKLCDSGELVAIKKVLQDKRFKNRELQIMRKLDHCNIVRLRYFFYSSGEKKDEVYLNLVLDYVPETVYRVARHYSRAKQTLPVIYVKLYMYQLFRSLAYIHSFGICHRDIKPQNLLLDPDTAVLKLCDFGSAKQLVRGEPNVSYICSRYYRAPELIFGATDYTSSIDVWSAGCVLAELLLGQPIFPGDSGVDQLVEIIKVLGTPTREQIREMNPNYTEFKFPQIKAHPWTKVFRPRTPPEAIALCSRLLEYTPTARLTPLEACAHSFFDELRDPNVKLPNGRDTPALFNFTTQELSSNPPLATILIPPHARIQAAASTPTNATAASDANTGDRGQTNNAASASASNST

[16] = system: SK-ES1; assay: Cytotoxicity against human SK-ES-1 cells after 72 hrs by resazurin/resorufin-based fluorescence assay; assay type: functional, cell-based; conditions: SK-ES1, 72 h
[17] = target: CDK6/cyclin D1 (Homo sapiens) (UniProt P24385+Q00534); assay: Inhibition of human CDK6/Cyclin D1 at 0.1 uM incubated for 15 mins prior to substrate addition measured after 90 mins by P33-radiolabeled assay relative to control; assay type: protein-complex assay
[18] = target: Cyclin-dependent kinase 2 (Homo sapiens) (UniProt P24941); assay: Inhibition of CDK2-mediated Rb phosphorylation at Ser 807/811 in human A673 cells at 0.25 uM after 24 hrs by immunoblotting analysis; assay type: cell-based
Summary of the method: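 Asynchronously growing A-673 cells at ~70% confluence were exposed for 24 h to increasing concentrations, then lysed. 50 μg protein per lane on 10% SDS-PAGE, transferred to nitrocellulose. Phospho-Rb Ser807/811 antibody, with β-actin as loading control, detected with fluorescent secondary antibodies on an infrared scanner.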

[19] = system: HOS-TE85; assay: Cytotoxicity against human MNNG-HOS cells after 72 hrs by resazurin/resorufin-based fluorescence assay; assay type: functional, cell-based; conditions: HOS-TE85, 72 h
[20] = system: SW872; assay: Cytotoxicity against human SW872 cells after 72 hrs by resazurin/resorufin-based fluorescence assay; assay type: functional, cell-based; conditions: SW872, 72 h
[21] = target: CDK3/Cyclin E (Homo sapiens, UniProt Q00526); assay: Inhibition of CDK3/Cyclin E (unknown origin)-mediated phosphorylation of peptide substrate incubated for 15 mins prior to substrate addition measured after 90 mins by P33-radiolabeled assay; assay type: protein-complex assay
[22] = target: T1, Glycogen synthase kinase-3 beta; assay: Inhibition of human GSK3beta at 0.1 uM incubated for 15 mins prior to substrate addition measured after 90 mins by P33-radiolabeled assay relative to control
Target sequence in this assay (P49841 whole entry, looked up): as the sequence (P49841 whole entry) above

[23] = target: Dual specificity tyrosine-phosphorylation-regulated kinase 1A (Homo sapiens) (UniProt Q13627); assay: Inhibition of human DYRK1A at 0.1 uM incubated for 15 mins prior to substrate addition measured after 90 mins by P33-radiolabeled assay relative to control
[24] = system: SK-UT-1; assay: Cytotoxicity against human SK-UT-1 cells after 72 hrs by resazurin/resorufin-based fluorescence assay; assay type: functional, cell-based; conditions: SK-UT-1, 72 h
[25] = target: CDK1/Cyclin A (Homo sapiens, UniProt P06493); assay: Inhibition of CDK1/Cyclin A (unknown origin)-mediated phosphorylation of peptide substrate incubated for 15 mins prior to substrate addition measured after 90 mins by P33-radiolabeled assay; assay type: protein-complex assay
[26] = system: A673; assay: Cytotoxicity against human A673 cells after 72 hrs by resazurin/resorufin-based fluorescence assay; assay type: functional, cell-based; conditions: A673, 72 h
[27] = Cytotoxicity against human NCI-H929 cells after 72 hrs by resazurin/resorufin-based fluorescence assay; assay type: functional, cell-based; conditions: NCI-H929, 72 h
[28] = system: SK-BR-3; assay: Cytotoxicity against human SK-BR-3 cells after 72 hrs by resazurin/resorufin-based fluorescence assay; assay type: functional, cell-based; conditions: SK-BR-3, 72 h
Summary of the method: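 CellTiter-Blue viability: 1200 cells per well seeded, incubated overnight at 37 °C, 5% CO₂; drugs serially diluted 2:3 in medium, four replicate wells per concentration plus four diluent-only control wells; 72 h exposure; resazurin reduction to resorufin read by fluorescence (579 nm ex/584 nm em). IC50 is the average of three data sets, each using nine concentrations between 0.004 μM and 12.5 μM.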

CDK1/Cyclin A, sequence (P06493 whole entry): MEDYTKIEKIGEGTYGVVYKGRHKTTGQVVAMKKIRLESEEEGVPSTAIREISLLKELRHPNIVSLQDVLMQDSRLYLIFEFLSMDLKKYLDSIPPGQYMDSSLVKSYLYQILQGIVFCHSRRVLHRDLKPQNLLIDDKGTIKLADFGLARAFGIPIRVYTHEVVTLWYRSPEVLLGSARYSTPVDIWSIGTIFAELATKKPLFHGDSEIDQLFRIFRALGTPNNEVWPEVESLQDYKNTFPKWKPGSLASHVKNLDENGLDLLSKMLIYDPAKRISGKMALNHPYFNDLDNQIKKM
CDK1/Cyclin A, sequence (P20248 whole entry, further chain): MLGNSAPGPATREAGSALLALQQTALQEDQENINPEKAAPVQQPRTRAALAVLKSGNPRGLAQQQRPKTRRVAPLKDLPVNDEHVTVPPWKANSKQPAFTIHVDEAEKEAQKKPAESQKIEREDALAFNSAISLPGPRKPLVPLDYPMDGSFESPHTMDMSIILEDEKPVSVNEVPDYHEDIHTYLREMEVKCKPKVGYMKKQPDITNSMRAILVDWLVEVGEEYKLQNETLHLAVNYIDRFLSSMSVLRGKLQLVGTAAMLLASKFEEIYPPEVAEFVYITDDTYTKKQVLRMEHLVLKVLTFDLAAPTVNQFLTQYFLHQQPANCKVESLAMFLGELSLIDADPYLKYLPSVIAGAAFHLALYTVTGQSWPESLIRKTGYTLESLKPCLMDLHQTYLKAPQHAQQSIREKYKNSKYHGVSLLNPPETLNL
Mitogen-activated protein kinase 15 (Homo sapiens), sequence (Q8TD08 whole entry): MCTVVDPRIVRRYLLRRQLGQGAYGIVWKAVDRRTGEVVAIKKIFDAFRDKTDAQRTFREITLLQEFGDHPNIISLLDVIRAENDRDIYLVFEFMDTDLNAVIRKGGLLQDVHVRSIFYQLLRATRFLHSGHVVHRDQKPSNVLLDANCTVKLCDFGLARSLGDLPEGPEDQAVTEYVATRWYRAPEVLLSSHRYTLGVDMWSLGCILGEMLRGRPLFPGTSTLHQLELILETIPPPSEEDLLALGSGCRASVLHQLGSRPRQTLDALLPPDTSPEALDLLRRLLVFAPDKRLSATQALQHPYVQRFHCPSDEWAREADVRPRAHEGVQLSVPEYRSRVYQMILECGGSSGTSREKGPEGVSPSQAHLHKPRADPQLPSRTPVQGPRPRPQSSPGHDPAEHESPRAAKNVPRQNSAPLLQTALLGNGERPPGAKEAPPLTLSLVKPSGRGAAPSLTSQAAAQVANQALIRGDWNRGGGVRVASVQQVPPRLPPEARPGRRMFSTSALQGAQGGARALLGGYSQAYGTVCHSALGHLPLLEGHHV
Glycogen synthase kinase-3 alpha (Homo sapiens), sequence (P49840 2-483 limits assumed): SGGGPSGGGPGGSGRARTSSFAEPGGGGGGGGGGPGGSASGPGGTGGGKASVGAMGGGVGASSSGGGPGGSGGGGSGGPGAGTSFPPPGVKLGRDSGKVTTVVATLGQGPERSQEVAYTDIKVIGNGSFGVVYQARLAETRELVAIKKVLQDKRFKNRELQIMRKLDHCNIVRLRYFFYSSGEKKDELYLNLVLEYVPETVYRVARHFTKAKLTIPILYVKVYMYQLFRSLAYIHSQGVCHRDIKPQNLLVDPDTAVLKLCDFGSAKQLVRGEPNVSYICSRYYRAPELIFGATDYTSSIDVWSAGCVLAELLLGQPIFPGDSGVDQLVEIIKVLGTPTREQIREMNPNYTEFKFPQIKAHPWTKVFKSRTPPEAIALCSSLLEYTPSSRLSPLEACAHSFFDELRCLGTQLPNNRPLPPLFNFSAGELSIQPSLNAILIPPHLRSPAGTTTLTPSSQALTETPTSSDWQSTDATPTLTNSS
CDK3/Cyclin E, sequence (P24864 whole entry): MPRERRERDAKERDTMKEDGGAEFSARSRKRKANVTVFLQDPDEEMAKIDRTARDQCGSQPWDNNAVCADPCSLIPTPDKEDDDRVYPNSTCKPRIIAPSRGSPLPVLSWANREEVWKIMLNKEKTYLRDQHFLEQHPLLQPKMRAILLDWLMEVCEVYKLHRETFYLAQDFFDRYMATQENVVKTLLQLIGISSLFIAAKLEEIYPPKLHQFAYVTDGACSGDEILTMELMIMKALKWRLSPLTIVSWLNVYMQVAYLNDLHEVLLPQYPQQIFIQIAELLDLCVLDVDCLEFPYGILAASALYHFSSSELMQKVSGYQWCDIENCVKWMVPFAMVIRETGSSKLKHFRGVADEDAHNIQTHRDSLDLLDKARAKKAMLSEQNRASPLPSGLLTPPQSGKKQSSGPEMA
CDK3/Cyclin E, sequence (Q00526 whole entry): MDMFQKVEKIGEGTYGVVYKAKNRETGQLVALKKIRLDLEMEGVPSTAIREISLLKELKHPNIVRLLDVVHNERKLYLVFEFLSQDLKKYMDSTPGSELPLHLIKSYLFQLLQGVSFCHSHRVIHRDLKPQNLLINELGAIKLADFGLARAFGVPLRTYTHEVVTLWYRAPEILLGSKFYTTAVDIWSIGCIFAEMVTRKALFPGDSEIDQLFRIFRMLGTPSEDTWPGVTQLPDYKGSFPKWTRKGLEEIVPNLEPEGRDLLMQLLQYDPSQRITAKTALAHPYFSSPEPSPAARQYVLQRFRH
Dual specificity protein kinase CLK1 (Homo sapiens), sequence (P49759 whole entry, looked up): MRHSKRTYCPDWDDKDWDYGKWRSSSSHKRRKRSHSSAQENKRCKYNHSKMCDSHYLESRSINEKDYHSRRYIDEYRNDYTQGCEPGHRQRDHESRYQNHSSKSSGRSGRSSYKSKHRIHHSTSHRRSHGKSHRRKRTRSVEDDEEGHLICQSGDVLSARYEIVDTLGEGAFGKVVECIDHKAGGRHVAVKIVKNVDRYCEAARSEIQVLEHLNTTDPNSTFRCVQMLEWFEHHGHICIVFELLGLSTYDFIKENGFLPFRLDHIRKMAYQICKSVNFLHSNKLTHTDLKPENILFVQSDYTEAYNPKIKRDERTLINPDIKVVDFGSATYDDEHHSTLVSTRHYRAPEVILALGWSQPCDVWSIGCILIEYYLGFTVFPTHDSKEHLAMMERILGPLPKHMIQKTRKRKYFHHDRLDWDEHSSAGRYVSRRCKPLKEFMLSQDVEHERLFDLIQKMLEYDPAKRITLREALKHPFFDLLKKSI

inhibition [1]: 90%
inhibition [2]: 80%
EC50 [3]: 0.41 µM
IC50 [4]: 0.0011 µM
inhibition [6]: 50%
inhibition [7]: 90%
IC50 [8]: 0.0018 µM
inhibition [14]: 75%
IC50 [15]: 0.107 µM
inhibition [17]: 80%
inhibition [18]: Active
IC50 [21]: 0.038 µM
inhibition [22]: 60%
inhibition [23]: 50%
IC50 [25]: 0.0076 µM
SMILES: Nc1nc(Nc2ccc(S(N)(=O)=O)cc2)sc1C(=O)c1ccccc1[N+](=O)[O-]
inhibition [5]: 70%
IC50 [9]: > 10 µM
IC50 [10]: 2 µM
IC50 [11]: 1.8 µM
IC50 [12]: 16 µM
Activity [13]: 26%
IC50 [16]: 0.56 µM
IC50 [19]: 3 µM
IC50 [20]: 6.9 µM
IC50 [24]: 1.4 µM
IC50 [26]: 0.27 µM
IC50 [27]: 1.6 µM
IC50 [28]: 0.49 µM
